Experimental data: ChEMBL document CHEMBL6134900 (J Med Chem, 2025)
Active and inactive are the calls of the source. The calls are words filed in the database; no cut-off is given here.

Assays:
[1] = target: T1, Protein cereblon/SWI/SNF-related matrix-associated actin-dependent regulator of chromatin subfamily A member 2 (Homo sapiens, UniProt P51531+Q96SW2); assay: PROTAC activity at CRBN/SMARCA2 in human H322 cells harboring SMARCA4 mutant assessed as induction of SMARCA2 degradation at 1 uM in presence of bortezomib by immunoblot analysis; format: cell-based
[2] = target: T1, Protein cereblon/SWI/SNF-related matrix-associated actin-dependent regulator of chromatin subfamily A member 2; assay: PROTAC activity at CRBN/SMARCA2 in CRBN knockout human H322 cells harboring SMARCA4 mutant assessed as induction of SMARCA2 degradation at 1 uM by immunoblot analysis; format: cell-based
[3] = In vivo PROTAC activity at CRBN I391V mutant/SMARCA2 in mouse assessed as SMARCA2 degradation in spleen at 10 to 80 mg/kg, po administered once daily for 3 days and measured at 24 hrs post last dose by Western blotting analysis relative to control; format: functional; settings: dose 10-80 mg/kg, time 3 day
Procedure, shortened: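 CrbnI391V mice given 10, 20, 40 or 80 mg/kg or vehicle orally once daily for 3 days. Euthanised 24 h after the last dose. Spleen SMARCA2 measured by Western blot with actin as loading control, relative to vehicle. Plasma drug level measured at the same time.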

[4] = In vivo PROTAC activity at CRBN/SMARCA2 in female athymic nude mouse xenografted with human NCI-H1568 cells harboring SMARCA4 mutant assessed as SMARCA2 degradation at 40 mg/kg, po administered once daily via gavage for 13 days by Western blotting analysis relative to control; format: functional; settings: time 13 day
Procedure, shortened: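 H1568 cells (2 × 10^6, PBS/Matrigel 1:1) implanted subcutaneously in the flank of female nude mice aged 6–8 weeks. Randomised at about 60 mm3 tumour volume. 40 mg/kg or vehicle given by oral gavage once daily for 13 days in 0.5% methylcellulose/Tween-80, sonicated. Tumours collected 24 h after dosing. SMARCA2 measured by Western blot against β-actin, relative to vehicle.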

NCI-H2030 [5] = assay: Synergistic antitumor activity against human NCI-H2030 cells harboring KRAS G12C mutant/SMARCA4 mutant assessed as cell growth inhibition at 1 uM incubated for 7 days in presence of sotorasib by Incucyte S3 analysis; format: functional, cell-based; settings: time 7.0 day
Procedure, shortened: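 H2030 cells plated at 500 per well and grown overnight at 37 °C. Treated with 3-fold dilutions of sotorasib, test agent, or both. Confluency imaged every 4 h for 7 days on IncuCyte S3. Synergy scored as Bliss/Lowe consensus, >10 taken as synergy.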

NCI-H2030 [6] = assay: Inhibition of ERK phosphorylation in human NCI-H2030 cells harboring KRAS G12C mutant/SMARCA4 mutant assessed as reduction in p-ERK level at 1.25 uM incubated for 72 hrs in presence of sotorasib by Western blotting analysis; format: cell-based
[7] = target: T1, Protein cereblon/SWI/SNF-related matrix-associated actin-dependent regulator of chromatin subfamily A member 2; assay: PROTAC activity at CRBN/SMARCA2 in human H322 cells harboring SMARCA4 mutant assessed as induction of SMARCA2 degradation at 0.1 uM in presence of MLN4924 by immunoblot analysis; format: cell-based
[8] = target: T1, Protein cereblon/SWI/SNF-related matrix-associated actin-dependent regulator of chromatin subfamily A member 2; assay: PROTAC activity at CRBN/SMARCA2 in CRBN knockout human H322 cells harboring SMARCA4 mutant assessed as induction of SMARCA2 degradation at 0.1 uM by immunoblot analysis; format: cell-based
[9] = target: Transcriptional coactivator YAP1 (Homo sapiens) (UniProt P46937); assay: Induction of YAP1 phosphorylation at S109 residue in human H322 cells harboring SMARCA4 mutant at 0.1 uM incubated for 96 hrs by immunoblot analysis; format: cell-based; settings: filed as activator
Chain of Transcriptional coactivator YAP1 (Homo sapiens) (P46937 whole entry): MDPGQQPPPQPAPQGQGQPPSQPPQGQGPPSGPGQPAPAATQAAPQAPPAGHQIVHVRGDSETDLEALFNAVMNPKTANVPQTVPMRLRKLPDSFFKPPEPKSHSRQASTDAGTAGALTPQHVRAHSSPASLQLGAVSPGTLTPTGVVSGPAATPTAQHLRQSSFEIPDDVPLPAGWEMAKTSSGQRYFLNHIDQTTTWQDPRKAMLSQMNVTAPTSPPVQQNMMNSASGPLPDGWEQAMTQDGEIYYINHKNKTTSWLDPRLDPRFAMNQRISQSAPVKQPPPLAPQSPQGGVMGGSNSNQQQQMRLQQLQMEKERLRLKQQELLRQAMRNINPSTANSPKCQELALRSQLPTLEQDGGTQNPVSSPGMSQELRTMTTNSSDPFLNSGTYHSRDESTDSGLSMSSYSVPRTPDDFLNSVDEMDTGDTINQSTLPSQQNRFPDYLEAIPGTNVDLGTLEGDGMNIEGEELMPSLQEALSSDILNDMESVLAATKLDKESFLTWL

[10] = Drug metabolism in mouse liver microsomes assessed as N-dealkylation mediated 2-(6-amino-5-(4-(3-fluoro-4-(piperazin-1-yl)benzyl)piperazin-1-yl)pyridazin-3-yl)phenol metabolite formation at 10 uM incubated for 60 mins by LC-UV-HRMS analysis; format: ADME, Microsome; settings: 1 h
Procedure, shortened: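 Compound at 10 μM incubated with mouse liver microsomes at 37 °C for 60 min. Metabolites detected by LC-UV-HRMS, structures proposed from MS and MS2 data, and each metabolite given as a percentage.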

[11] = Toxicity in female athymic nude mouse xenografted with human NCI-H2023 cells harboring SMARCA4 mutant assessed as change in body weight at 5 mg/kg, po administered once daily via gavage for 19 days relative to control; format: organism-based; settings: in vivo, 456 h, time 19 day
Procedure, shortened: (§1)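 Cells (H1568 2 × 10^6, H2023 10 × 10^6, HCC515 5 × 10^6) in PBS:Matrigel 1:1, 200 μL, injected subcutaneously into flanks of 6–8-week-old females. Randomized at mean tumor volume 60 mm3 (H1568) or <200 mm3 (others). Dosed in 0.5% methylcellulose + 0.2–1% Tween-80, sonicated on ice. Caliper tumor volume and body weight tracked, mean ± SEM.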

[12] = Toxicity in female athymic nude mouse xenografted with human HCC515 cells harboring SMARCA4 mutant assessed as change in body weight at 5 mg/kg, po administered once daily via gavage for 19 days relative to control; format: organism-based; settings: in vivo, 456 h, time 19 day; procedure, shortened: as §1

Structure (SMILES) | Activity [1] | Activity [2] | Activity [3] [%] | Activity [4] [%] | Activity (NCI-H2030 [5]) | inhibition (NCI-H2030 [6]) | Activity [7] | Activity [8] | Activity [9] | Drug metabolism [10] | Activity [11] [%] | Activity [12] [%]
Nc1nnc(-c2ccccc2O)cc1N1CCN(Cc2ccc(N3CCC(CN4CCN(c5ccc6c(c5)C(=O)N(C5CCC(=O)NC5=O)C6=O)CC4)CC3)c(F)c2)CC1 (configuration not stated) | inactive | inactive | 11 | 50 | Active; Robust Synergistic Growth Inhibition Observed | Active | – | – | – | – | – | –
Nc1nnc(-c2ccccc2O)cc1N1CCN(Cc2ccc(N3CCN(CCOc4cccc5c4C(=O)N(C4CCC(=O)NC4=O)C5=O)CC3)c(F)c2)CC1 (configuration not stated) | – | – | – | – | – | – | inactive | inactive | Active | metabolite_detected | < 10 | < 20
